{"data": "Measured values from different studies", "target": "Dual specificity protein kinase CLK1 (CLK1, Homo sapiens, UniProt P49759)", "note": "Compare with care: the assays were run in different laboratories."}
{"Structure (SMILES)": "C#Cc1cc(-c2cc(Nc3nc(N[C@@H](C)c4ccc(F)cn4)ncc3Cl)n[nH]2)ccc1C=O", "read-out": "enzyme activity", "mode": "inhibitor", "concentration": "0.2 µM", "measurement": "inhibition", "value": "34.2%"}
{"Structure (SMILES)": "CN1CCN(C(=O)c2ccc(NC(=O)Nc3ccc(N(C)c4ccnc(Nc5ccc(CS(C)(=O)=O)cc5)n4)cc3)cc2)CC1", "read-out": "binding", "method": "competition with immobilised ligand", "concentration": "1 µM", "measurement": "remaining binding", "value": "84%"}
{"Structure (SMILES)": "COc1ccc2oc(-c3ccc4nc(N)oc4c3)c/c(=N\\c3ccccc3NC(=O)CCN)c2c1", "read-out": "binding", "concentration": "1 µM", "measurement": "remaining binding", "value": "94%"}
{"Structure (SMILES)": "C1=C/COCc2cc(ccc2OCCN2CCCC2)Nc2nccc(n2)-c2cccc(c2)COC/1", "read-out": "binding", "concentration": "0.1 µM", "measurement": "remaining binding", "value": "27%"}
{"Structure (SMILES)": "C=CC(=O)N1CCC([C@@H]2CCNc3c(C(N)=O)c(-c4ccc(Oc5ccccc5)cc4)nn32)CC1", "read-out": "enzyme activity", "mode": "inhibitor", "concentration": "1 µM", "measurement": "inhibition", "value": "19%"}
{"Structure (SMILES)": "Cc1ccc(NC(=O)c2ccnc(C(F)(F)F)c2)cc1-c1cc(OCCO)nc(N2CCOCC2)c1", "read-out": "binding", "method": "competition with immobilised ligand", "concentration": "1 µM", "measurement": "remaining binding", "value": "92%"}
{"Structure (SMILES)": "C=CC(=O)N1CCC[C@@H](n2nc(-c3ccc(Oc4ccccc4)cc3)c3c(N)ncnc32)C1", "read-out": "enzyme activity", "mode": "inhibitor", "concentration": "1 µM", "measurement": "inhibition", "value": "23%"}
{"Structure (SMILES)": "CCCCC(=O)Nc1ccc(-c2ccc3ncn(CCC)c(=O)c3c2)cn1", "read-out": "binding", "method": "competition with immobilised ligand", "concentration": "0.5 µM", "measurement": "remaining binding", "value": "79%"}
{"Structure (SMILES)": "Cc1cc(O)c(-c2ccc([C@@H](C)CN(C)C)cc2)c2c1[nH]c(=O)c1sccc12", "read-out": "enzyme activity", "mode": "inhibitor", "concentration": "0.1 µM", "measurement": "inhibition", "value": "-7.55%"}
